According to ChEMBL document CHEMBL3232922, “Discovery and SAR of 6-alkyl-2,4-diaminopyrimidines as histamine H₄ receptor antagonists” (J Med Chem, 2014):
The source made the active and inactive calls. No cut-off for these calls is given here.

Tests used:
[1] = Oral bioavailability in Balb/c mouse at 5 mg/kg; format: ADME, organism-based; conditions: in vivo
[2] = Oral bioavailability in beagle dog at 10 mg/kg; format: ADME, organism-based, Canis lupus familiaris; conditions: in vivo
[3] = Half life in human microsomes; format: ADME, Microsome
[4] = Half life in mouse liver at 5 mg/kg, po administered as single dose by LC-MS/MS analysis; format: ADME, organism-based; set-up: dose 5 mg/kg, route oral
In short: (§1)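 Mice received one oral dose of 5 mg/kg. Brain, liver and kidneys were surgically removed from three mice per time point for up to 96 h after dosing. Tissue drug levels were measured by LC–MS/MS with a lower limit of quantitation of 1 ng/g. Tmax and t1/2 are reported as means.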

[5] = Clearance in beagle dog at 2 mg/kg, iv; format: ADME, organism-based, Canis lupus familiaris; set-up: dose 2 mg/kg, route intravenous; conditions: beagle, in vivo
[6] = Half life in mouse kidney at 5 mg/kg, po administered as single dose by LC-MS/MS analysis; format: ADME, organism-based; set-up: dose 5 mg/kg, route oral; in short: as §1
[7] = biological target: Voltage-gated inwardly rectifying potassium channel KCNH2 (Homo sapiens, UniProt Q12809); assay: Inhibition of human ERG channel transfected in HEK293 cells assessed as K+ current at up to 10 uM by patch clamp assay; format: cell-based
Chain of Voltage-gated inwardly rectifying potassium channel KCNH2 (Q12809 whole entry): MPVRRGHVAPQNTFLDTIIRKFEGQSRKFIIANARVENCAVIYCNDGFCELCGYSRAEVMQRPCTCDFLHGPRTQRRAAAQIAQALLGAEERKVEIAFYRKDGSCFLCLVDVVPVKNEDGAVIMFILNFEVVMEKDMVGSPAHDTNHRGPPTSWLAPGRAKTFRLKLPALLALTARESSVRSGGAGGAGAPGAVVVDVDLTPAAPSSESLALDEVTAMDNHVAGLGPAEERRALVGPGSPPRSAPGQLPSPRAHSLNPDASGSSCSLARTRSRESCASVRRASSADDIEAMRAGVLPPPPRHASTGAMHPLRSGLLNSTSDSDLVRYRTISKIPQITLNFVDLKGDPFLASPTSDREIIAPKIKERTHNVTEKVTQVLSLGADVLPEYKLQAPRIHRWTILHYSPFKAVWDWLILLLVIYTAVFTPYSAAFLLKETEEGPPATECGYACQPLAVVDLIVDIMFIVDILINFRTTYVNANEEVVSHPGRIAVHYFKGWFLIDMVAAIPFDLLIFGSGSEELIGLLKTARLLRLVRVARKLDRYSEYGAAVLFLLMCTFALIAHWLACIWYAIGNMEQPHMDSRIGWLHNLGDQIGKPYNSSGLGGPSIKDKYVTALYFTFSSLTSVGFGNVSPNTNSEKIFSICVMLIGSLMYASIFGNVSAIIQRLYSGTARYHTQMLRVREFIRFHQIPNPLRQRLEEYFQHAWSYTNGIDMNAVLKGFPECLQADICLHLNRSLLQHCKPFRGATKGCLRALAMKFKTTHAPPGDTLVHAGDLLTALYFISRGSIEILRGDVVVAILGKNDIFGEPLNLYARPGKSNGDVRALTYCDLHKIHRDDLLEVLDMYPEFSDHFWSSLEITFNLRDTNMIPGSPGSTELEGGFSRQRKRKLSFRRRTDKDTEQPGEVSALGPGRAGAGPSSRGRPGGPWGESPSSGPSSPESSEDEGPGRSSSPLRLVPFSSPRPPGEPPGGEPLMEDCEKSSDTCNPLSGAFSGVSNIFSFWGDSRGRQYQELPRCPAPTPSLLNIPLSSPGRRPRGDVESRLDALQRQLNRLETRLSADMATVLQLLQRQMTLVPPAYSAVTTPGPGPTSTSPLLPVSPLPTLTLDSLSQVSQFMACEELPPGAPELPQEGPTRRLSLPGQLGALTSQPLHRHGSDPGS

[8] = system: Mus musculus; assay: Antipruritic activity against histamine-induced scratching C57/bl6 mouse model assessed as inhibition of itching at 5 to 20 mg/kg, po administered 30 mins prior to histamine challenge measured over 20 mins; format: functional, organism-based
In short: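 Mice (n = 6–8 per group) were dosed orally in 20% hydroxypropyl-β-cyclodextran 30 min before intradermal histamine (100 μg). Magnets were placed on the ear and the mice were put in containers above a solenoid. Scratch-specific signals were counted automatically over 20 min immediately after the histamine injection.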

[9] = Binding affinity to dog histamine H4 receptor; set-up: species or system Canis lupus familiaris
[10] = Volume of distribution at steady state in Balb/c mouse at 2 mg/kg, iv; format: ADME, organism-based; set-up: dose 2 mg/kg, route intravenous; conditions: in vivo, read-out: Vdss
[11] = Half life in Balb/c mouse at 20 mg/kg, po; format: ADME, organism-based; set-up: dose 20 mg/kg, route oral; conditions: in vivo
[12] = Cmax in Sprague-Dawley rat at 500 mg/kg, po; format: ADME, organism-based; set-up: dose 500 mg/kg, route oral; conditions: in vivo
[13] = Half life in rat liver microsomes; format: ADME
[14] = Half life in beagle dog at 10 mg/kg, po; format: ADME, organism-based, Canis lupus familiaris; set-up: dose 10 mg/kg, route oral; conditions: in vivo
[15] = Tmax in Sprague-Dawley rat at 200 mg/kg, po; format: ADME, organism-based; set-up: dose 200 mg/kg, route oral; conditions: in vivo
[16] = Fraction unbound in rat plasma; format: ADME, cell-free
[17] = Tmax in Balb/c mouse at 5 mg/kg, po; format: ADME, organism-based; set-up: dose 5 mg/kg, route oral; conditions: in vivo
[18] = biological target: Cytochrome P450 2D6 (Homo sapiens, UniProt P10635); assay: Inhibition of CYP2D6 (unknown origin) at 50 to 100 uM; format: ADME
Chain of Cytochrome P450 2D6 (P10635 whole entry): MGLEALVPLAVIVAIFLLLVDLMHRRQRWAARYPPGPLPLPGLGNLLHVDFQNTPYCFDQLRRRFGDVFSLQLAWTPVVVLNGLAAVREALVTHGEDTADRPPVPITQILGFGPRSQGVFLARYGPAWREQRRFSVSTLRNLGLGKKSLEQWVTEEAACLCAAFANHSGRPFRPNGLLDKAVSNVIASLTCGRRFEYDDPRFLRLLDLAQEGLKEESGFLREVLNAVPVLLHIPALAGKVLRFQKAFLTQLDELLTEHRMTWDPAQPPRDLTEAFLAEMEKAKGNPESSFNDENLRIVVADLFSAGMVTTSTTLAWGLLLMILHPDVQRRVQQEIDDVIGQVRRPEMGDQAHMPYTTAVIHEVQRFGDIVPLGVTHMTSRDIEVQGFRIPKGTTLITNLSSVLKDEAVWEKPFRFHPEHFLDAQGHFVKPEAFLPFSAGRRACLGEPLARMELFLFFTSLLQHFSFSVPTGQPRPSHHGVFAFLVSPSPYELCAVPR

[19] = Permeability from apical to basolateral side in human Caco cells; format: ADME, cell-based; conditions: Caco-2, read-out: permeability

Q: Which bioavailability [1] does the source give for CC(C)c1cc(N2CC[C@@H](N)C2)nc(N)n1 [JNJ-39758979] here?
A: 84%

Q: And the bioavailability [2]?
A: 95%

Q: And the half-life [3]?
A: > 3 h

Q: And the half-life [4]?
A: 22.3 h

Q: What about the clearance [5] of the same molecule?
A: 23.3 mL/min/kg

Q: And the half-life [6]?
A: 20.5 h

Q: What about the “inhibition (INH)” value [7] of the same molecule?
A: Not Active

Q: What about the inhibition [8] of the same molecule?
A: Active

Q: What about the Ki [9] of the same molecule?
A: ≥ 10 µM

Q: And the Vd [10]?
A: 31 L/kg

Q: And the half-life [11]?
A: 4.7 h

Q: What about the Cmax [12] of the same molecule?
A: 7.07 µM

Q: And the half-life [13]?
A: > 2 h

Q: What about the half-life [14] of the same molecule?
A: 11.2 h

Q: What about the Tmax [15] of the same molecule?
A: 8 h

Q: And the fraction unbound [16]?
A: 0.83

Q: And the Tmax [17]?
A: 2 h

Q: What about the “inhibition (INH)” value [18] of the same molecule?
A: Not Active

Q: What about the Papp A→B [19] of the same molecule?
A: 23 ×10⁻⁶ cm/s
